ChEMBL document CHEMBL5357041, “Discovery of novel β-elemene hybrids with hydrogen sulfide-releasing moiety possessing cardiovascular protective activity for the treatment of atherosclerosis” (RSC Med Chem, 2024)
In brackets after ≈: the same amount, converted by molar mass. Activity calls are given as the source filed them. The rule behind the calls is not given here.

Columns and labels:
[1] = Induction of H2S release in phosphate buffer at 100 uM measured upto 150 mins under L-cysteine stimulated condition by microplate reader analysis; conditions: 2.5 h
Procedure, shortened: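 Compound (100 μM) incubated with 1 mM L-cysteine in phosphate buffer at 37 °C, sampled at 0–150 min. Each sample quenched with zinc acetate and trichloroacetic acid, then N,N-dimethyl-p-phenylenediamine and FeCl₃ in HCl added. Absorbance read at 670 nm after 10 min; H₂S quantified against a NaHS standard curve (5–150 μM).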

[2] = system: Thoracic aorta; assay: Vasodilation activity against KCl-induced Sprague-Dawley rat thoracic aorta vessels contraction at 40 uM; type: functional
Procedure, shortened: (§1)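 Aortic rings of about 2 mm from anesthetized SD rats mounted in Krebs solution at 37 °C under oxygen, preload 9.8 mN, equilibrated about 1 h. Rings contracted with 25 mM K⁺, then compound added cumulatively. Relaxation (%) = (maximum KCl tension − tension after compound)/(maximum KCl tension − preload). ADT-OH served as control; mean ± SD, n = 4.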

[3] = system: Thoracic aorta; assay: Vasodilation activity against KCl-induced Sprague-Dawley rat thoracic aorta vessels contraction at 1 uM; type: functional; procedure, shortened: as §1
[4] = system: Thoracic aorta; assay: Vasodilation activity against KCl-induced Sprague-Dawley rat thoracic aorta vessels contraction at 10 uM; type: functional; procedure, shortened: as §1
[5] = Cytotoxicity against mouse BMDM cells assessed as cell viability at 100 uM incubated for 24 hrs by MTT assay; type: toxicity, cell-based; conditions: BMDM cells (bone marrow-derived macrophages), read-out: Activity
Procedure, shortened: (§2)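 Primary bone marrow macrophages taken from 6-week-old male C57 mice and cultured 6–7 days before use. Compounds dosed for 24 h, then MTT added for 4 h and formazan dissolved in DMSO; absorbance read at 570 nm. Triplicate wells; medium-only and untreated-cell controls; mean ± SD, n = 4.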

[6] = Cytotoxicity against mouse BMDM cells assessed as cell viability at 50 uM incubated for 24 hrs by MTT assay; type: toxicity, cell-based; conditions: BMDM cells (bone marrow-derived macrophages), read-out: Activity; procedure, shortened: as §2
[7] = system: Thoracic aorta; assay: Vasodilation activity against KCl-induced Sprague-Dawley rat thoracic aorta vessels contraction at 20 uM; type: functional; procedure, shortened: as §1
[8] = system: Thoracic aorta; assay: Vasodilation activity against KCl-induced Sprague-Dawley rat thoracic aorta vessels contraction at 5 uM; type: functional; procedure, shortened: as §1
[9] = system: RAW264.7; assay: Lipid lowering activity in ox-LDL stimulated mouse RAW264.7 cells at 50 uM by oil red O staining based microscopic analysis; type: functional, cell-based
Procedure, shortened: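 RAW 264.7 cells allowed to adhere 2 h, then exposed to ox-LDL (50 μg/mL) plus compound (50 μM) for 24 h. Cells fixed in 4% paraformaldehyde, stained with oil red O, rinsed in 60% isopropanol and counterstained with hematoxylin. Oil red O-positive area percentage quantified microscopically; ANOVA used.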

[10] = system: HUVEC; assay: Inhibition of H2O2-induced oxidative damage in HUVECs preincubated for 24 hrs followed by H2O2 addition and measured after 2 hrs by MTT method; type: functional, cell-based; conditions: Homo sapiens, time 26.0 hrs
Procedure, shortened: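 HUVECs were seeded and grown 24 h at 37 °C, 5% CO₂, then given compound (0.5, 5 or 20 μM) for 24 h. Control and model wells received serum-free medium instead. Model and treated wells were then exposed to 1 mM H₂O₂ for 2 h, followed by MTT for 4 h, DMSO, and absorbance at 570 nm. Trolox was the positive control; mean ± SD, n = 5.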

[11] = system: HUVEC; assay: Cytotoxicity against HUVECs at 0.5 to 200 uM incubated for 24 hrs by MTT assay; type: toxicity, cell-based; conditions: human, dose 0.5-200 µM
Procedure, shortened: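 HUVECs bought from ATCC; compounds given for 24 h, then MTT (5 mg/mL, 20 μL/well) added for 4 h. Formazan dissolved in DMSO and absorbance read at 570 nm. Medium-only and untreated-cell wells served as controls.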

[12] = system: Thoracic aorta; assay: Vasodilation activity against KCl-induced Sprague-Dawley rat thoracic aorta vessels contraction in presence of glyburide; type: functional, tissue-based
[13] = Water solubility of the compound after 20 mins by HPLC analysis; type: physicochemical
Procedure, shortened: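 Compound suspended in 1 mL water at room temperature, sonicated 20 min and passed through a 0.22 μm filter. Filtrate analyzed by HPLC (MeCN/water 95:5, 1.0 mL/min, UV 254 nm) and quantified against a standard curve of 0.5–500 μg/mL in MeOH.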

Row | Structure (SMILES) | Activity [1] [µM] | Activity [2] [%] | Activity [3] [%] | Activity [4] [%] | viability at 24 h, 100 µM [5] [%] | viability at 24 h, 50 µM [6] [%] | Activity [7] [%] | Activity [8] [%] | Activity [9] | inhibition [10] | Activity [11] | Activity [12] | solubility at 20 min [13] [µg/mL]
1 | O=C(O)CCCCC1CCSS1 (stereo not drawn) [LIPOIC ACID, ALPHA] | 20 |  |  |  |  |  |  |  |  |  |  |  | 
2 | C=C[C@]1(C)CC[C@@H](C(=C)COC(=O)CCCCCC(=O)Oc2ccc(C(N)=S)cc2)C[C@H]1C(=C)C |  | 6.38 | 1.2 | 2.67 | 219 | 177 | 4.19 | 4.53 |  |  |  |  | 
3 | C=C[C@]1(C)CC[C@@H](C(=C)COC(=O)/C=C\C(=O)OCCOc2ccc(-c3cc(=S)ss3)cc2)C[C@H]1C(=C)C |  | 10.78 | -4.07 | 7.28 | 89.7 | 99 | 12.57 | 1.54 |  |  |  |  | 
4 | C=C[C@]1(C)CC[C@@H](C(=C)COC(=O)CCCCCC(=O)Oc2ccc(-c3nc(=O)ss3)cc2)C[C@H]1C(=C)C |  | 8.22 | -0.4 | 2.38 | 391 | 323 | 7.08 | 4.76 | Active |  |  |  | 
5 | C=C[C@]1(C)CC[C@@H](C(=C)COCCCCCCOc2ccc(C(N)=S)cc2)C[C@H]1C(=C)C |  | 12.18 | 6.68 | 0.07 | 17.1 | 279 | 10.31 | 4.72 |  |  |  |  | 
6 | C=C[C@]1(C)CC[C@@H](C(=C)COC(=O)C(NC(=O)CCCCC2CCSS2)C(C)CC)C[C@H]1C(=C)C (some centres not stated) |  | 14.47 | -5.9 | 2.19 | 268 | 208 | 1.21 | -8.16 |  |  |  |  | 
7 | C=C[C@]1(C)CC[C@@H](C(=C)C)C[C@H]1C(=C)COC(=O)C(NC(=O)CCCCC1CCSS1)C(C)CC (some centres not stated) |  | 14.67 | 1.1 | -3.6 | 882 | 672 | 5.16 | 2.78 |  |  |  |  | 
8 | C=C[C@]1(C)CC[C@@H](C(=C)COCCCCOc2ccc(C(N)=S)cc2)C[C@H]1C(=C)C |  | 30.23 | 4.61 | 17.37 | 14.9 | 163 | 15.38 | 4.13 |  |  |  |  | 
9 | C=C[C@]1(C)CC[C@@H](C(=C)CO)C[C@H]1C(=C)C |  | 53.06 | 0.09 | 5.63 | 281 | 275 | 27.81 | 4.63 |  | Active | Non-Toxic |  | 
10 | Oc1ccc(-c2cc(=S)ss2)cc1 |  | 75.01 | 3.08 | 42.24 |  |  | 61.69 | 5.39 |  | Active | Non-Toxic | inactive | 
11 | C=C[C@]1(C)CC[C@@H](C(=C)COC(=O)CCC(=O)OCCOc2ccc(-c3cc(=S)ss3)cc2)C[C@H]1C(=C)C | 100 | 12.14 | 1.27 | 11.63 | 349 | 264 | 12.67 | 6.87 |  |  |  |  | 
12 | C=C[C@]1(C)CC[C@@H](C(=C)COC(=O)C(NC(=O)CCC(=O)OCCOc2ccc(-c3cc(=S)ss3)cc2)C(C)CC)C[C@H]1C(=C)C (some centres not stated) | 100 | 14.29 | 1.7 | -6.76 | 584 | 295 | 4.83 | 3.38 |  |  |  |  | 
13 | C=C[C@]1(C)CC[C@@H](C(=C)COC(=O)CCCCC2CCSS2)C[C@H]1C(=C)C (some centres not stated) |  | 11.51 | -3.41 | 6.38 | 378 | 296 | 8.99 | -5.69 |  |  |  |  | 
14 | C=C[C@]1(C)CC[C@@H](C(=C)COC(=O)CCCCCCC(=O)Oc2ccc(-c3cc(=S)ss3)cc2)C[C@H]1C(=C)C |  | 14.68 | 12.81 | 0.55 | 202 | 189 | 7.96 | 5.04 |  |  |  |  | 
15 | C=C[C@]1(C)CC[C@@H](C(=C)C)C[C@H]1C(=C)COC(=O)CCC(=O)OCCOc1ccc(-c2cc(=S)ss2)cc1 |  | 7.43 | 7.47 | 14.98 | 262 | 244 | 13.2 | -8.64 |  |  |  |  | 
16 | C=C[C@]1(C)CC[C@@H](C(=C)C)C[C@H]1C(=C)COC(=O)CCCCC1CCSS1 (some centres not stated) |  | 17.27 | -19.8 | 20.75 | 336 | 157 | 24.52 | -2.4 |  |  |  |  | 
17 | C=C[C@]1(C)CC[C@@H](C(=C)C)C[C@H]1C(=C)COC(=O)C(NC(=O)CCC(=O)OCCOc1ccc(-c2cc(=S)ss2)cc1)C(C)CC (some centres not stated) |  | 13 | 0.64 | 6.75 | 272 | 269 | 7.93 | 2.75 |  |  |  |  | 
18 | C=C[C@]1(C)CC[C@@H](C(=C)COC(=O)c2c(F)cccc2C(=O)OCCOc2ccc(-c3cc(=S)ss3)cc2)C[C@H]1C(=C)C | 100 | 61.41 | 18.12 | 38.87 | 347 | 193 | 51.85 | 25.08 | Active | Active | Non-Toxic | Active | 40 (≈ 62.6 µM)
19 | C=C[C@]1(C)CC[C@@H](C(=C)COC(=O)c2ccccc2C(=O)OCCOc2ccc(-c3cc(=S)ss3)cc2)C[C@H]1C(=C)C | 100 | 28.25 | -2.99 | 17 | 454 | 349 | 17.46 | 10.01 | Active | Active | Non-Toxic |  | 
20 | C=C[C@]1(C)CC[C@@H](C(=C)COC(=O)CCC(=O)OCCOc2ccc(-c3nc(=O)ss3)cc2)C[C@H]1C(=C)C |  | 34.29 | -0.71 | 17.84 | 254 | 266 | 26.82 | 10.11 | Active |  |  |  | 
21 | NC(=S)c1ccc(O)cc1 | 50 |  |  |  |  |  |  |  |  |  |  |  | 
22 | C=C[C@]1(C)CC[C@@H](C(=C)COCCCCCCCCOc2ccc(C(N)=S)cc2)C[C@H]1C(=C)C |  | 19.64 | -4.54 | 8.86 | 27.1 | 74.5 | 12.44 | 1.71 | Active |  |  |  | 
23 | C=C[C@]1(C)CC[C@@H](C(=C)COC(=O)CCCCCC(=O)Oc2ccc(-c3cc(=S)ss3)cc2)C[C@H]1C(=C)C |  | 21.17 | -1.15 | 6.99 | 459 | 232 | 16.08 | 6.64 |  |  |  |  | 
